# Data taken from ChEMBL document CHEMBL1955763, “Antimicrobial activity of sulfonamides containing 5-chloro-2-hydroxybenzaldehyde and 5-chloro-2-hydroxybenzoic acid scaffold” (Eur J Med Chem, 2012).
# pIC50: −log10 of the molar value.
# Tests used:
# Trichosporon asahii = test: Antifungal activity against Trichosporon asahii 1188 after 24 hrs by broth microdilution method; assay type: functional; conditions: Trichosporon asahii, 1188, 24 h
# In short: (§1)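 Microdilution broth per CLSI M27-A3 (yeasts) or M38-A2 (moulds) in RPMI 1640 with glutamine, buffered to pH 7.0 with 0.165 mol MOPS. Compounds were in DMSO. Final inoculum was 5 × 10³ ± 0.2 CFU/mL. Other conditions matched the antibacterial assay, with MIC as IC₉₀ read visually and at 540 nm. Determined twice, in duplicate.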
# Aspergillus fumigatus = test: Antifungal activity against Aspergillus fumigatus 231 after 24 hrs by broth microdilution method; assay type: functional; conditions: Aspergillus fumigatus, 231, 24 h; in short: as §1
# Lichtheimia corymbifera = test: Antifungal activity against Absidia corymbifera 272 after 24 hrs by broth microdilution method; assay type: functional; conditions: Lichtheimia corymbifera, 272, 24 h; in short: as §1
# [1] = system: Trichophyton mentagrophytes; test: Antifungal activity against Trichophyton mentagrophytes 445 after 24 hrs by broth microdilution method; assay type: functional; conditions: Trichophyton mentagrophytes, 445, 24 h
# [2] = Selectivity ratio of IC50 for human HepG2 cell sto MIC100 for Mycobacterium kansasii 6509/96; assay type: functional
# [3] = Selectivity ratio of IC50 for human HepG2 cell sto MIC90 for Staphylococcus aureus CCM 4516/08; assay type: functional
# [4] = system: Mycobacterium tuberculosis; test: Antimycobacterial activity against Mycobacterium tuberculosis H37Rv 331/88 after 14 days; assay type: functional; conditions: H37Rv 331/88, 336 h
# [5] = Selectivity ratio of IC50 for human HepG2 cell sto MIC100 for Mycobacterium kansasii 235/80; assay type: functional
# HepG2 = test: Cytotoxicity against human HepG2 cells after 24 hrs by MTS assay; assay type: cell-based; conditions: HepG2, 24 h
# In short: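 Hep G2 human liver cells (passage 3–4), 10 000 per well, in MEM with 1% glutamine, 10% fetal serum and 1% non-essential amino acids. Compounds were added from DMSO at eight increasing concentrations in quadruplicate. Exposure was 24 h at 37 °C in 5% CO₂, then MTS reagent for 1.5 h. Formazan was read at 490 nm and IC₅₀ derived as 50% of control viability.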
# [6] = system: Mycobacterium tuberculosis; test: Antimycobacterial activity against Mycobacterium tuberculosis H37Rv 331/88 after 21 days; assay type: functional; conditions: H37Rv 331/88, 504 h
# In short: (§2)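 Micromethod in Sula semisynthetic medium, with compounds added as DMSO solutions over a two-fold series from 1000 down to 1. Inoculum for M. avium 330/88 was a 10⁻⁵ dilution. Plates were incubated at 37 °C and MIC was read after 14 and 21 days.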
# Mycobacterium avium [7] = test: Antimycobacterial activity against isoniazid-, rifampicin-, ofloxacin-, ethambutol-resistant Mycobacterium avium 330/88 after 14 days; assay type: functional; conditions: 330/88, 336 h; in short: as §2
# Mycobacterium avium [8] = test: Antimycobacterial activity against isoniazid-, rifampicin-, ofloxacin-, ethambutol-resistant Mycobacterium avium 330/88 after 21 days; assay type: functional; conditions: 330/88, 504 h; in short: as §2
# Mycobacterium kansasii [9] = test: Antimycobacterial activity against Mycobacterium kansasii 235/80 after 7 days; assay type: functional; conditions: 235/80, 168 h
# In short: (§3)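 Micromethod MIC in Sula semisynthetic medium, with compounds added as DMSO solutions at […]. Incubation at 37 °C. Inocula: M. kansasii 235/80 at dilution 10⁻⁴, clinical isolate 6509/96 at 10⁻⁵.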
# Mycobacterium kansasii [10] = test: Antimycobacterial activity against Mycobacterium kansasii 235/80 after 14 days; assay type: functional; conditions: 235/80, 336 h; in short: as §3
# Mycobacterium kansasii [11] = test: Antimycobacterial activity against Mycobacterium kansasii 235/80 after 21 days; assay type: functional; conditions: 235/80, 504 h; in short: as §3
# Mycobacterium kansasii [12] = test: Antimycobacterial activity against Mycobacterium kansasii 6509/96 after 7 days; assay type: functional; conditions: 6509/96, 168 h; in short: as §3
# Mycobacterium kansasii [13] = test: Antimycobacterial activity against Mycobacterium kansasii 6509/96 after 14 days; assay type: functional; conditions: 6509/96, 336 h; in short: as §3
# Mycobacterium kansasii [14] = test: Antimycobacterial activity against Mycobacterium kansasii 6509/96 after 21 days; assay type: functional; conditions: 6509/96, 504 h; in short: as §3
# Staphylococcus aureus [15] = test: Antibacterial activity against Staphylococcus aureus CCM 4516/08 after 24 hrs by broth microdilution method; assay type: functional; conditions: CCM 4516/08, 24 h
# In short: (§4)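 Microdilution broth method modified from M07-A07, in Mueller-Hinton broth at pH 7.4 (±0.2). Compounds were dissolved in DMSO. Inoculum was made in sterile water to 0.5 McFarland (1.5 × 10⁸ CFU/mL). MIC was taken as IC₉₀, meaning ≥90% growth reduction versus the drug-free control. Growth was read visually and by absorbance at 540 nm.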
# Staphylococcus aureus [16] = test: Antibacterial activity against Staphylococcus aureus CCM 4516/08 after 48 hrs by broth microdilution method; assay type: functional; conditions: CCM 4516/08, 48 h
# In short: (§5)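 Broth microdilution modified from standard M07-A07 in Mueller-Hinton broth at pH 7.4 (±0.2). Compounds were dissolved in DMSO. Inoculum in sterile water was adjusted to 0.5 McFarland (1.5 × 10⁸ CFU/mL). MIC was taken as IC₉₀, i.e. ≥90% growth reduction versus control, read visually and spectrophotometrically at 540 nm.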
# Staphylococcus aureus [17] = test: Antibacterial activity against methicillin-resistant Staphylococcus aureus H 5996/08 after 24 hrs by broth microdilution method; assay type: functional; conditions: H 5996/08, 24 h; in short: as §4
# Staphylococcus aureus [18] = test: Antibacterial activity against methicillin-resistant Staphylococcus aureus H 5996/08 after 48 hrs by broth microdilution method; assay type: functional; conditions: H 5996/08, 48 h; in short: as §4
# [19] = system: Staphylococcus epidermidis; test: Antibacterial activity against methicillin-resistant Staphylococcus epidermidis H 6966/08 after 24 hrs by broth microdilution method; assay type: functional; conditions: H 6966/08, 24 h; in short: as §4
# [20] = system: Staphylococcus epidermidis; test: Antibacterial activity against methicillin-resistant Staphylococcus epidermidis H 6966/08 after 48 hrs by broth microdilution method; assay type: functional; conditions: H 6966/08, 48 h; in short: as §4
# Escherichia coli = test: Antibacterial activity against Escherichia coli CCM 4517 after 24 hrs by broth microdilution method; assay type: functional; conditions: CCM 4517, 24 h; in short: as §5
# Klebsiella pneumoniae [21] = test: Antibacterial activity against Klebsiella pneumoniae D 11750/08 after 24 hrs by broth microdilution method; assay type: functional; conditions: D 11750/08, 24 h; in short: as §5
# Klebsiella pneumoniae [22] = test: Antibacterial activity against ESBL-positive Klebsiella pneumoniae J 14368/08 after 24 hrs by broth microdilution method; assay type: functional; conditions: J 14368/08, 24 h; in short: as §5
# Pseudomonas aeruginosa = test: Antibacterial activity against Pseudomonas aeruginosa CCM 1961 after 24 hrs by broth microdilution method; assay type: functional; conditions: CCM 1961, 24 h; in short: as §5
# Candida albicans = test: Antifungal activity against Candida albicans ATCC 44857 after 24 hrs by broth microdilution method; assay type: functional; conditions: ATCC 44857, 24 h; in short: as §1
# Candida tropicalis = test: Antifungal activity against Candida tropicalis 156 after 24 hrs by broth microdilution method; assay type: functional; conditions: Candida tropicalis, 156, 24 h; in short: as §1
# Nakaseomyces glabratus = test: Antifungal activity against Candida glabrata 20/I after 24 hrs by broth microdilution method; assay type: functional; in short: as §1
# Pichia kudriavzevii = test: Antifungal activity against Candida krusei E58 after 24 hrs by broth microdilution method; assay type: functional; conditions: E58, 24 h; in short: as §1
# Enterococcus sp. = test: Antibacterial activity against Enterococcus sp. J 14365/08 after 24 hrs by broth microdilution method; assay type: functional; conditions: J 14365/08, 24 h; in short: as §5
# [23] = Selectivity ratio of IC50 for human HepG2 cell sto MIC90 for methicillin-resistant Staphylococcus aureus H 5996/08; assay type: functional
# [24] = system: Mycobacterium avium complex sp.; test: Antimycobacterial activity against Mycobacterium avium complex; assay type: functional
# [25] = system: Mycobacterium tuberculosis; test: Antituberculosis activity against Mycobacterium tuberculosis H37Rv after 18 hrs by alamar blue assay; assay type: functional, organism-based
Compound,Ratio [2],Ratio [3],MIC [4] [µM],Ratio [5],pIC50 (HepG2),MIC [6] [µM],MIC (Mycobacterium avium [7]) [µM],MIC (Mycobacterium avium [8]) [µM],MIC (Mycobacterium kansasii [9]) [µM],MIC (Mycobacterium kansasii [10]) [µM],MIC (Mycobacterium kansasii [11]) [µM],MIC (Mycobacterium kansasii [12]) [µM],MIC (Mycobacterium kansasii [13]) [µM],MIC (Mycobacterium kansasii [14]) [µM],MIC (Staphylococcus aureus [15]) [µM],MIC (Staphylococcus aureus [16]) [µM],MIC (Staphylococcus aureus [17]) [µM],MIC (Staphylococcus aureus [18]) [µM],MIC [19] [µM],MIC [20] [µM],also measured
O=S(=O)(Nc1nccs1)c1ccc(/N=C/c2cc(Cl)ccc2O)cc1,78.2,10,32,78.2,3.50,62.5,62.5,125,2,4,4,2,2,2,31.2,31.2,31.2,31.2,> 500,> 500,MIC (Trichosporon asahii): > 125 µM; MIC (Aspergillus fumigatus): > 125 µM; MIC (Lichtheimia corymbifera): > 125 µM; MIC [1]: > 125 µM; MIC (Escherichia coli): 500 µM; MIC (Klebsiella pneumoniae [21]): 500 µM; MIC (Klebsiella pneumoniae [22]): 500 µM; MIC (Pseudomonas aeruginosa): ≥ 500 µM; MIC (Candida albicans): > 125 µM; MIC (Candida tropicalis): > 125 µM; MIC (Nakaseomyces glabratus): > 125 µM; MIC (Pichia kudriavzevii): > 125 µM
Cc1cc(C)nc(NS(=O)(=O)c2ccc(NC(=O)c3cc(Cl)ccc3O)cc2)n1,5.4,10.8,125,5.4,3.47,125,32,62.5,16,32,62.5,16,62.5,62.5,15.6,15.6,15.6,31.2,31.2,250,MIC (Trichosporon asahii): 125 µM; MIC [1]: 125 µM; MIC (Enterococcus sp.): 125 µM
Cc1cc(NS(=O)(=O)c2ccc(N)cc2)no1 [SULFAMETHOXAZOLE],163.9,5.2,32,163.9,2.58,32,32,62.5,8,16,16,4,4,4,250,500,62.5,250,250,500,MIC (Aspergillus fumigatus): 250 µM; Ratio [23]: 5.2; MIC50 [24]: 30 µg/mL; MIC80 [24]: 30 µg/mL; MIC (Escherichia coli): ≥ 500 µM; MIC (Klebsiella pneumoniae [21]): ≥ 500 µM; MIC (Klebsiella pneumoniae [22]): ≥ 500 µM; MIC (Pseudomonas aeruginosa): ≥ 500 µM
Nc1ccc(S(=O)(=O)Nc2nccs2)cc1 [SULFATHIAZOLE],1040.3,33.2,32,1040.3,2.38,62.5,62.5,62.5,2,4,4,1,2,2,31.2,62.5,62.5,125,> 500,> 500,pIC50 [25]: ≤ 5.30
